Bioassay records (PubChem BioAssay)
T cruzi growth-1: blocks T. cruzi growth in NIH3T3 culture; AID 624255; inhibition, % at 8.34 µM; T. cruzi beta-gal in NIH3T3, GalScreen luminescence, 90 h; hit rate 5.9% among 77,000;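 active = mean inhibition above about 93%, with at least 55% of replicates each passing it, limit read from the data, passing the limit was not always enough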
IDH1 R132H inh: IDH1 R132H (human) inhibition | hit rate 0.18% among 70,000 | O75874 | AID 624101 | IDH1 R132H reductase, diaphorase/resazurin fluorescence, 60 min | inhibition, % at 10 µM; in the data active = inhibition above about 34%
Target sequence (O75874 whole entry R132H): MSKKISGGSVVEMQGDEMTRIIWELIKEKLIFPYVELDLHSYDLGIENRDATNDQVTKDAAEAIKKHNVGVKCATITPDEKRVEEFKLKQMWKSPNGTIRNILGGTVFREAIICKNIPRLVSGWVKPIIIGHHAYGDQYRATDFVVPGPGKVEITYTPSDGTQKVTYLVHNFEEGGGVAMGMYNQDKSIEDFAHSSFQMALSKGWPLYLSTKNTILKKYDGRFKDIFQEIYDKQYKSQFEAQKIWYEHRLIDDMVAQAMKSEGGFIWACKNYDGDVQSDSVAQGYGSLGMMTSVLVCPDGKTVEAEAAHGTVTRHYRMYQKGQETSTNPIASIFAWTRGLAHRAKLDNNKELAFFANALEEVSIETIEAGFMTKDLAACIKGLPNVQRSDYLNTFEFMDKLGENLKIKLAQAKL
GASC1 inh: KDM4C (human) demethylase inhibition; hit rate 0.15% among 96,000; Q9H3R0; inhibition, % at 12.5 µM; GST-KDM4C 2-372, H3K9me3 peptide, LANCE TR-FRET;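 active = mean replicate inhibition above about 25%, with at least 55% of replicates also reaching it, limit read from the data, passing the limit was not always enough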
Target sequence (Q9H3R0 2-372 limits assumed): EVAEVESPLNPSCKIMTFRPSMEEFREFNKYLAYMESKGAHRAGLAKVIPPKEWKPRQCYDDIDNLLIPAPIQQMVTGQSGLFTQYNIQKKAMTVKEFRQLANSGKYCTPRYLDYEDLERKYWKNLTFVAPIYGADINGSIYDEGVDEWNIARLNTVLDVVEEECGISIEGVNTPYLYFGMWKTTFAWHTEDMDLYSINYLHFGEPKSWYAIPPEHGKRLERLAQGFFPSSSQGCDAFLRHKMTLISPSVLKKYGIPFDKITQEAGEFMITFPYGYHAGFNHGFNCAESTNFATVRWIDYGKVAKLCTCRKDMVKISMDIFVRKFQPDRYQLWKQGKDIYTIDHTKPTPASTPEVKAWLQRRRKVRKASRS
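Material: GST-tagged GASC-1 (JMJD2C) catalytic fragment, aa 2-372 / Quantity: enzyme final amount 10 nM / Medium: HEPES buffer, pH 7.5, plus ascorbate / Doses: one test concentration per compound / Incubation: 30 min reaction, 60 min detection, RT / Measured by: LANCE TR-FRET / Read-out: inhibition from TR-FRET ratio decrease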
T cruzi growth-2: Trypanosoma cruzi proliferation inhibition; shares compounds with T cruzi growth-1; T. cruzi beta-gal in NIH3T3, GalScreen luminescence, 90 h; inhibition, % at 8.35 µM; hit rate 72% among 5,600;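 active = mean replicate inhibition above about 95% and at least 55% of replicates individually reaching it, limit read from the data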
T cruzi growth-3: Trypanosoma cruzi proliferation inhibition. shares compounds with T cruzi growth-1. T. cruzi beta-gal in NIH3T3, GalScreen luminescence, 90 h. inhibition, % at 2.09 µM. hit rate 21% among 5,600;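 active = mean inhibition above about 95%, with at least 55% of replicates also reaching it, limit read from the data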
3T3 cytotox: kills mouse NIH/3T3 fibroblasts; shares compounds with T cruzi growth-1; NIH/3T3 viability, CellTiter-Glo ATP luminescence, 90 h; cytotoxicity (signal decrease), % at 8.35 µM; hit rate 14% among 5,600; AID 651742;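 active = mean signal decrease across replicates above about 35% based on untreated-well scatter, with enough replicates individually passing, limit read from the data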
3T3 cytotox 2: cytotoxicity in mouse NIH/3T3 fibroblasts; inhibition, % at 24.9 µM; shares compounds with T cruzi growth-1; hit rate 56% among 5,600; NIH/3T3 viability, CellTiter-Glo ATP luminescence, 90 h;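 active = mean loss of cell viability signal at or above a set limit, and enough replicates individually reaching it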
Each line names hits and unclear results; the compound was inactive in the other large screens (follow-up assays come after a bar, where shown). Shown is part of a subset that was picked to be rich in hits.

C[C@@H]1CN([C@@H](C)CO)C(=O)c2ccccc2-c2ccccc2CO[C@@H]1CN(C)S(=O)(=O)c1ccc(F)cc1	none
NC(=O)CN(c1ccccc1)S(=O)(=O)c1ccc(F)cc1	none (no result: T cruzi growth-1, GASC1 inh)
COC(=O)c1ccccc1NC(=O)c1ccccc1NS(=O)(=O)c1cccc2cccnc12	none (no result: T cruzi growth-1, GASC1 inh)
C[C@@H]1CN([C@@H](C)CO)C(=O)c2ccccc2-c2ccccc2CO[C@H]1CN(C)S(=O)(=O)c1ccc(C(F)(F)F)cc1	T cruzi growth-1 114 (no result: IDH1 R132H inh) | T cruzi growth-2 103 | T cruzi growth-3 inactive | 3T3 cytotox inactive | 3T3 cytotox 2 30
C[C@@H]1CN([C@H](C)CO)C(=O)c2cc(NS(=O)(=O)c3ccc(F)cc3)ccc2O[C@@H](C)CCCCO[C@@H]1CN(C)Cc1ccc2c(c1)OCO2	T cruzi growth-1 102.2 | T cruzi growth-2 inactive | T cruzi growth-3 105.5 | 3T3 cytotox 71.3 | 3T3 cytotox 2 105.2
CCN(CC(N)=O)S(=O)(=O)c1ccc2ccccc2c1	none (no result: T cruzi growth-1, GASC1 inh)
COc1ccccc1-c1cnc2c(c1)C(=O)N([C@H](C)CO)C[C@H](C)[C@@H](CN(C)C)O2	none (no result: T cruzi growth-1)
COc1ccc(OC)c(NC(=O)C(C)N(c2ccc(C)c(C)c2)S(C)(=O)=O)c1 (stereo unspecified)	none (no result: T cruzi growth-1, GASC1 inh)
C[C@H](O)C#Cc1ccc([C@H]2[C@@H](CO)N3CCCCN(C(=O)c4ccncc4)C[C@@H]23)cc1	none (no result: IDH1 R132H inh)
C[C@H]1CN([C@@H](C)CO)S(=O)(=O)c2ccc(-c3cccc(C#N)c3)cc2O[C@H]1CN(C)C(=O)Nc1ccccc1F	T cruzi growth-1 117 | T cruzi growth-2 103 | T cruzi growth-3 inactive | 3T3 cytotox 37 | 3T3 cytotox 2 64
CSc1cccc(NC(=O)CSc2nnc(-c3cccc(C)c3)o2)c1	none (no result: T cruzi growth-1, GASC1 inh)
C[C@@H]1CCCCO[C@@H](CN(C)Cc2ccccc2)[C@@H](C)CN([C@H](C)CO)C(=O)c2cc(N(C)C)ccc2O1	none (no result: IDH1 R132H inh)
CC(C)Sc1nc2sc3c(c2c2nnc(SCC(=O)c4ccccc4)n12)CCCC3	none (no result: T cruzi growth-1, GASC1 inh)
O=C(C[C@@H]1CC[C@H]2[C@@H](COC[C@@H](O)CN2CCC(F)(F)F)O1)NCC1CCCCC1	none (no result: IDH1 R132H inh)
CN1C(=O)c2cc(NC(=O)c3cccc(F)c3)ccc2OC[C@@H]2O[C@H](CC(=O)NCc3ccccc3)CC[C@H]21	none (no result: IDH1 R132H inh)
C[C@@H]1CCCCO[C@@H](CN(C)Cc2ccc(C(F)(F)F)cc2)[C@@H](C)CN([C@H](C)CO)C(=O)c2cc(NC(=O)Nc3ccc4c(c3)OCO4)ccc2O1	T cruzi growth-1 100 | T cruzi growth-2 101 | T cruzi growth-3 inactive | 3T3 cytotox inactive | 3T3 cytotox 2 inactive
C[C@H](CO)N1C[C@H](C)[C@H](CN(C)Cc2ccc3c(c2)OCO3)OCCCC[C@H](C)Oc2ccc(NS(=O)(=O)c3ccc(F)cc3)cc2C1=O	T cruzi growth-1 112.4 | T cruzi growth-2 110.0 | T cruzi growth-3 inactive | 3T3 cytotox inactive | 3T3 cytotox 2 58.8
C[C@H]1CN([C@@H](C)CO)S(=O)(=O)c2ccc(-c3ccc(F)cc3)cc2O[C@H]1CN(C)C(=O)Nc1ccccc1F	T cruzi growth-1 inconclusive (no result: IDH1 R132H inh) | T cruzi growth-2 110 | T cruzi growth-3 inactive | 3T3 cytotox 56 | 3T3 cytotox 2 55
C[C@H](CO)N1C[C@H](C)[C@H](CN(C)C(=O)Nc2ccccc2F)Oc2cc(-c3ccc(F)cc3)ccc2S1(=O)=O	none
O=C(C1CC1)N1CCCCN2[C@H](CO)[C@H](c3ccc(C#CC4CC4)cc3)[C@H]2C1	none (no result: IDH1 R132H inh, GASC1 inh)
COc1cccc(CNc2nc3nc(C)c(Cc4ccccc4)c(=O)n3[nH]2)c1	none (no result: T cruzi growth-1, GASC1 inh)
COc1ccc(CN(C)C[C@H]2OCCCC[C@@H](C)Oc3ccc(NC(=O)C4CCCCC4)cc3C(=O)N([C@@H](C)CO)C[C@H]2C)cc1	T cruzi growth-1 105 | T cruzi growth-2 inactive | T cruzi growth-3 inactive | 3T3 cytotox inactive | 3T3 cytotox 2 76
C=CC(C)(C)[C@@]12CC(=O)C(=O)N3/C(=C/c4cnc[nH]4)C(=O)N[C@]31N(OC)c1ccccc12	none (no result: T cruzi growth-1, GASC1 inh)
O=C(C[C@H]1CC[C@@H]2[C@H](COC[C@@H](O)CN2S(=O)(=O)c2ccc(Cl)cc2)O1)NCc1ccc(Cl)c(Cl)c1	T cruzi growth-1 97.2 (no result: IDH1 R132H inh) | T cruzi growth-2 104.2 | T cruzi growth-3 inactive | 3T3 cytotox inactive | 3T3 cytotox 2 62.2
O=C(NCCSc1c(-c2ccc(Br)cc2)[nH]c2ccccc12)c1ccncc1	none (no result: T cruzi growth-1, GASC1 inh)
Cc1ccc(C(C)C)c(OCC(=O)Nc2sc3c(c2C(N)=O)CCC(C)C3)c1 (stereo unspecified)	none (no result: T cruzi growth-1, GASC1 inh)
C[C@H]1CN([C@@H](C)CO)C(=O)c2cc(C#CC3CCCC3)cnc2O[C@@H]1CN(C)S(=O)(=O)c1cccc(F)c1	T cruzi growth-1 120 (no result: IDH1 R132H inh) | T cruzi growth-2 105 | T cruzi growth-3 inactive | 3T3 cytotox inactive | 3T3 cytotox 2 83
Cc1cc(Br)ccc1OCC(=O)NC(=S)Nc1ccccc1C(N)=O	none (no result: T cruzi growth-1, GASC1 inh)
O=C(C[C@H]1C[C@H]2c3cc(NS(=O)(=O)c4ccc(F)cc4)ccc3O[C@H]2[C@H](CO)O1)N1CCc2ccccc2C1	T cruzi growth-1 110 | T cruzi growth-2 inactive | T cruzi growth-3 inactive | 3T3 cytotox inactive | 3T3 cytotox 2 inactive
Cc1cc(N(CC(=O)NC2CC3CCC2C3)S(C)(=O)=O)ccc1Br (stereo unspecified)	none (no result: T cruzi growth-1, GASC1 inh)
COc1ccc(OC)c(NC(=O)c2ccc(CSc3nnnn3C)cc2)c1	none (no result: T cruzi growth-1, GASC1 inh)
O=C(COc1ccc([N+](=O)[O-])cc1)Nc1ccc(Cl)c(-c2nc3ccccc3s2)c1	none (no result: T cruzi growth-1, GASC1 inh)
COc1ccc(-n2c(SCC(=O)c3cccc([N+](=O)[O-])c3)nnc2-c2ccc(Cl)cc2)cc1	none (no result: T cruzi growth-1, GASC1 inh)
CN(C)c1ccc2c(c1)[C@H]1C[C@@H](CC(=O)NCc3ccc(Oc4ccccc4)cc3)O[C@H](CO)[C@H]1O2	none (no result: T cruzi growth-1, IDH1 R132H inh)
Cn1c2ccccc2c2nnc(SCC(=O)Nc3ccc(Cl)cc3)nc21	none (no result: T cruzi growth-1, GASC1 inh)
COc1ccc(NC(=O)c2ccc(OC(C)C(=O)O)cc2)cc1Cl (stereo unspecified)	none (no result: T cruzi growth-1, GASC1 inh)
CC(Oc1ccc(Cl)cc1Cl)C(=O)Nc1cc(-c2nc3ccccc3o2)ccc1Cl (stereo unspecified)	none (no result: T cruzi growth-1, GASC1 inh)
CN(C)C(=O)c1cccc(-c2ccc3c(c2)[C@@H]2[C@@H](CCN2C(=O)C2CCOCC2)[C@H](CO)N3)c1	T cruzi growth-1 inconclusive (no result: IDH1 R132H inh) | T cruzi growth-2 99 | T cruzi growth-3 inactive | 3T3 cytotox inactive | 3T3 cytotox 2 inactive
